High-throughput results from PubChem BioAssay.
Only a selection was taken, and hits are over-represented in it overall.
CHOP UPR activ: activators of apoptotic CHOP UPR arm, primary screen, cell-based, CHO-CHOP luciferase reporter, luminescence, uHTS | UPR activation; percent of tunicamycin response over DMSO baseline | activation, % at 10 µM | 330,000 compounds, 0.34% hits | AID 449763, 2010;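 active means at 10 µM dose, activation of 40% or more, normalized to positive control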;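 further: 100% = tunicamycin at 10 µg/mL and 0% = DMSO alone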
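System: CHO-CHOP luciferase reporter cell line; amount: 500 cells/well; buffer or medium: F12 medium containing 10% fetal bovine serum; incubation: 6 h compound exposure at 37 °C after overnight seeding; measured by: luciferase luminescence after 10 min with Steady-Glo reagent; evaluation: % reporter activation, DMSO baseline versus tunicamycin full activation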
CHOP inh: inhibitors of CHOP promoter induction, primary screen, cell-based, unfolded protein response, luciferase reporter; CHO-K1 CHOP-promoter luciferase, tunicamycin-induced, 15-18 h; inhibition, % at 10 µM; 220,000 compounds, 3.8% hits; AID 2732, 2010;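 active means compounds that reduced the stress-induced luciferase reporter signal by more than about 70% of percent inhibition, limit read from the data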;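 further: 0% = tunicamycin plus vehicle and 100% = wells without tunicamycin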
XBP1 UPR activ: activators of adaptive XBP1 UPR arm, primary screen, cell-based, CHO-XBP1 luciferase reporter, luminescence, uHTS; 330,000 compounds, 0.33% hits; IRE1-XBP1 UPR activation; percent of tunicamycin response, DMSO as zero; activation, % at 20 µM;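 active means versus positive control, 20 µM dose yields 30% or more activation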;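 further: 100% = tunicamycin at 10 µg/mL and 0% = DMSO only wells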
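assay system = CHO-XBP1 luciferase reporter cells | amount = 1000 cells/well | buffer or medium = F12 plus 10% FBS | compound dosing = single point, 20 µM final compound, 1% DMSO | incubation = 16-18 h cell attachment at 37 °C, then 6 h compound exposure | detection = Steady-Glo luminescence read | controls = tunicamycin 10 µg/mL and vehicle-only wells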
PvdQ inh: P. aeruginosa PvdQ acylase inhibitors, primary screen, biochemical, fluorescence, plate reader and imaging, single point; PvdQ acylase [Pseudomonas aeruginosa LESB58]; purified PvdQ acylase; inhibition, % at 10 µM; 340,000 compounds, 0.063% hits; AID 488965, 2010; in the data active means inhibition above about 30%, passing the limit was not always enough;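 further: 0% = vehicle neutral wells and 100% = reference inhibitor wells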
Numbers without * were called inactive.

`CCc1c(C#N)c(SCCC(=O)Nc2ccc(C)cc2)nc2c1C(=O)CC(C)(C)C2` gave CHOP UPR activ -4, CHOP inh 85*, XBP1 UPR activ -6 and PvdQ inh 2.
CSc1cccc(NC(=O)N2CCCC(CNS(=O)(=O)Cc3ccccc3)C2)c1 (stereo not given) was read as CHOP UPR activ -2, CHOP inh 23, XBP1 UPR activ -6 and PvdQ inh -5.
For Cn1c(C(=O)N2CCCC(C(=O)NCc3cccs3)C2)cc2sccc21 (stereo not given) the results were CHOP UPR activ -2, CHOP inh 21, XBP1 UPR activ -4 and PvdQ inh -7.
For CCc1cc2c(-c3ccccc3)cc(=O)oc2cc1OC(=O)c1cccs1 the results were CHOP UPR activ -2, CHOP inh 70*, XBP1 UPR activ 2 and PvdQ inh -19.
Screening COc1ccc(C(=O)Oc2cccc(Nc3ncnc4ccccc34)c2)cc1OC returned CHOP UPR activ 4, CHOP inh 68, XBP1 UPR activ 2 and PvdQ inh -10.
`N#Cc1cccnc1Nc1ccc(Cl)cc1` gave CHOP UPR activ 1, CHOP inh 18, XBP1 UPR activ 2 and PvdQ inh 32*.
CCOC(=O)N1CCC(NC(=O)c2ccc3c(c2)N(C)C(=O)/C(=C/c2cccc(OC)c2)S3)CC1 was read as CHOP UPR activ -1, XBP1 UPR activ -4 and PvdQ inh -9.
`O=C1C=C(c2ccc(-c3ccccc3)c(F)c2)C[C@@H](c2ccc(Cl)cc2)C1` gave CHOP UPR activ 0, XBP1 UPR activ 2 and PvdQ inh 10.
For Cc1nn(C(=O)c2ccco2)c(C)c1CN1C(=O)c2ccccc2C1=O the results were CHOP UPR activ -2, CHOP inh 62, XBP1 UPR activ 3 and PvdQ inh -6.
`Cc1cccc2c1c1ccc3c(c1n2C)C(=O)C=CC3=O` gave CHOP inh 78* and PvdQ inh -16.
Screening O=C1c2ccc3c4c(ccc(c24)C(=O)N1c1cccc(O)c1)CC3 returned CHOP UPR activ 0, CHOP inh 93*, XBP1 UPR activ -4 and PvdQ inh 0.
`Nc1nc(Nc2cccc(Cl)c2)nc(NCc2ccco2)c1[N+](=O)[O-]` gave CHOP UPR activ 6, CHOP inh 0, XBP1 UPR activ 8 and PvdQ inh -8.
Cn1c(=O)c(NCCO)c2c3c(cccc31)C(=O)c1ccccc1-2 was read as CHOP UPR activ -3, CHOP inh 38, XBP1 UPR activ -1 and PvdQ inh -6.
Screening CCCCn1c(N)c(N(CC(C)C)C(=O)CCNC(=O)c2ccccc2Cl)c(=O)[nH]c1=O returned CHOP UPR activ 0, XBP1 UPR activ 1 and PvdQ inh -3.
Screening CCC1(C)Cc2ccccc2-c2nc3n(c(=O)c21)CCCCC3 (stereo not given) returned CHOP UPR activ 1, CHOP inh 81*, XBP1 UPR activ -2 and PvdQ inh -10.
COc1cccc(N=c2oc3c(C)ncc(CO)c3cc2C(=O)Nc2ccccc2OC)c1 was read as CHOP inh 10.
For CC(C)(C)c1cc[n+](C2=C([O-])c3ccccc3C(=O)/C2=N\S(=O)(=O)c2cccs2)cc1 the results were CHOP UPR activ 5, CHOP inh 81* and XBP1 UPR activ -8.
For COc1ccc(OC)c(/C=N/N(C)c2ccccc2)c1 the results were CHOP UPR activ 5, CHOP inh 72*, XBP1 UPR activ 3 and PvdQ inh 8.
For COc1ccc2c3c(cccc13)C(=O)CC2 the results were PvdQ inh 11.
COc1ccc(/C=N/N2CCN(C3c4ccccc4-c4ccccc43)CC2)cc1O was read as CHOP UPR activ 3, CHOP inh 92*, XBP1 UPR activ -2 and PvdQ inh 15.
Screening COC(=O)c1ccc(NC(=S)N2CCN(Cc3ccc(Cl)cc3)CC2)cc1 returned CHOP UPR activ -3, CHOP inh 89*, XBP1 UPR activ -2 and PvdQ inh 6.
For CCN(CCCNC(=O)CN1C(=O)COc2ccccc21)c1ccccc1 the results were CHOP UPR activ -2, CHOP inh -2, XBP1 UPR activ -3 and PvdQ inh 5.
Screening COCCCNC(=O)c1c(N)n(-c2cccc(S(N)(=O)=O)c2)c2nc3ccccc3nc12 returned CHOP UPR activ -1, CHOP inh -4, XBP1 UPR activ -1 and PvdQ inh 3.
For Cc1ccc(NC(=O)Nc2ccc(Cl)cc2)c(Br)c1 the results were CHOP UPR activ 9, CHOP inh 86*, XBP1 UPR activ 2 and PvdQ inh -16.
NC(=O)COC(=O)c1ccc(Cl)c(S(=O)(=O)N(Cc2ccccc2)c2ccc(Cl)cc2)c1 was read as CHOP UPR activ -2, CHOP inh 85*, XBP1 UPR activ -1 and PvdQ inh -20.
For O=C1N(Nc2ccccc2)C(c2ccc(Br)cc2)C12CCCC2 (stereo not given) the results were CHOP UPR activ -2, CHOP inh 94*, XBP1 UPR activ -1 and PvdQ inh -11.
Screening Cc1c(-c2ccncc2)oc2ccc(Br)cc2c1=O returned CHOP UPR activ 2, CHOP inh 12 and XBP1 UPR activ 5.
`CC(CS(=O)(=O)c1ccc2c(c1)NC(=O)CS2)C(=O)NCc1ccccc1Cl` (stereo not given) gave CHOP UPR activ -1, XBP1 UPR activ -4 and PvdQ inh -13.
For O=P(OC1CCCCC1)(OC1CCCCC1)C(O)c1c(Cl)cccc1Cl (stereo not given) the results were CHOP UPR activ -2, CHOP inh 84*, XBP1 UPR activ 1 and PvdQ inh 10.
COc1ccc(NC(=O)CSc2cn[nH]n2)cc1OC was read as CHOP UPR activ 0, XBP1 UPR activ 4 and PvdQ inh -21.
Screening N=C1S/C(=C\c2ccc(O)cc2)C(=O)N1c1ccc(F)cc1 returned CHOP UPR activ 0, CHOP inh 83*, XBP1 UPR activ 8 and PvdQ inh 1.
Screening CC(C)OCc1c(C(=O)OC/C(O)=C(\C#N)c2nc3ccccc3[nH]2)oc2ccccc12 returned CHOP UPR activ 0, CHOP inh 38, XBP1 UPR activ -4 and PvdQ inh -2.
`CCOc1cc(/C=N/NC(=O)c2cc(C)[nH]n2)ccc1OC(=O)c1ccc([N+](=O)[O-])cc1` gave CHOP UPR activ 2, CHOP inh 79* and XBP1 UPR activ -1.
